Measurements published in ChEMBL document CHEMBL5154895, “Mechanistic Studies and In Vivo Efficacy of an Oxadiazole-Containing Antibiotic” (J Med Chem, 2022).
≈ marks a conversion by molar mass, not a printed value.

Experiments:
[1] = Toxicity in Balb/c mouse infected with methicillin-resistant Staphylococcus aureus USA300 assessed as chronic inflammatory response at 25 mg/kg, ip administered 2 days post infection twice daily and measured after 5 days post compound treatment by H and E staining based histopathological analysis; assay type: organism-based; conditions: in vivo, 120 h, time 5 day
[2] = In vivo antibacterial activity against methicillin-resistant Staphylococcus aureus USA300 infected Balb/c mouse model assessed as reduction in bacterial infection in skin wounds at 25 mg/kg , ip administered 2 days post infection once daily and measured after 5 days post compound treatment by histopathological analysis; set-up: scale not given: the % may be the effect or the level left; conditions: time 5 day
[3] = Toxicity in Balb/c mouse infected with methicillin-resistant Staphylococcus aureus USA300 assessed as hemorrhage at 25 mg/kg, ip administered 2 days post infection twice daily and measured after 5 days post compound treatment by H and E staining based histopathological analysis; assay type: organism-based; conditions: in vivo, 120 h, time 5 day
[4] = Toxicity in Balb/c mouse infected with methicillin-resistant Staphylococcus aureus USA300 assessed as necrosis at 25 mg/kg, ip administered 2 days post infection twice daily and measured after 5 days post compound treatment by H and E staining based histopathological analysis; assay type: organism-based; conditions: in vivo, 120 h, time 5 day
[5] = system: Staphylococcus aureus; experiment: Antibacterial activity against Staphylococcus aureus MRSA ATCC 33592 assessed as inhibition of bacterial growth incubated for 18 to 20 hrs by broth microdilution method; assay type: functional; conditions: time 18-20 hrs
Summary of the method: (§1)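 Broth microdilution per CLSI. Inoculum at 0.5 McFarland, diluted in cation-adjusted Mueller Hinton broth to about 5 × 10^5 CFU/mL. Serial compound dilutions incubated aerobically at 37° C for 18–20 hours. MIC taken as the lowest concentration completely inhibiting visible growth.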

[6] = system: Staphylococcus aureus; experiment: Antibacterial activity against Staphylococcus aureus ATCC 25923 assessed as inhibition of bacterial growth incubated for 18 to 20 hrs by broth microdilution method; assay type: functional; conditions: time 18-20 hrs; summary of the method: as §1
[7] = Toxicity in Balb/c mouse infected with methicillin-resistant Staphylococcus aureus USA300 assessed as necrosis administered topically twice daily 2 days post infection and measured after 5 days post compound treatment by H and E staining based histopathological analysis; conditions: in vivo, topical_or_ocular, 120 h, time 5 day
Summary of the method: (§2)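 MRSA USA300-infected punch wounds in mice, n=5. Topical 2% agent or petroleum jelly vehicle twice daily from day 2 for 5 days. The left wound was formalin-fixed, cut into 4-μm sections and H&E-stained. Whole slides were scanned and assessed by a board-certified veterinary pathologist for necrosis, inflammation, haemorrhage and related features.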

[8] = Toxicity in Balb/c mouse infected with methicillin-resistant Staphylococcus aureus USA300 assessed as chronic inflammatory response administered topically twice daily 2 days post infection and measured after 5 days post compound treatment by H and E staining based histopathological analysis; conditions: in vivo, topical_or_ocular, 120 h, time 5 day; summary of the method: as §2
[9] = Toxicity in Balb/c mouse infected with methicillin-resistant Staphylococcus aureus USA300 assessed as hemorrhage administered topically twice daily 2 days post infection and measured after 5 days post compound treatment by H and E staining based histopathological analysis; conditions: in vivo, topical_or_ocular, 120 h, time 5 day; summary of the method: as §2
[10] = In vivo antibacterial activity against methicillin-resistant Staphylococcus aureus USA300 infected in Balb/c mouse model assessed as reduction in bacterial infection in skin wounds administered topically twice daily 2 days post infection and measured after 5 days post compound treatment by CFU counting; set-up: scale not given: the % may be the effect or the level left; conditions: time 5 day

Row | SMILES | MIC [5] [µg/mL] | MIC [6] [µg/mL] | also measured
1 | CCC[C@@H]1C[C@@H](C(=O)N[C@@H]([C@H]2O[C@H](SC)[C@H](O)[C@@H](O)[C@H]2O)[C@H](C)Cl)N(C)C1 [CLINDAMYCIN] | – | – | Activity [1]: Toxic; Activity [2]: 93.4%; Activity [3]: Toxic; Activity [4]: Toxic
2 | CC1CCN(S(=O)(=O)c2ccc(C(=O)Nc3nnc(-c4ccc(C(F)(F)F)cc4)o3)cc2)CC1 | 1 (≈ 2.02 µM) | 1 (≈ 2.02 µM) | –
3 | CN(C)S(=O)(=O)c1ccc(C(=O)Nc2nnc(-c3ccc(C(F)(F)F)cc3)o2)cc1 | 16 (≈ 36.3 µM) | 16 (≈ 36.3 µM) | –
4 | C/C(=C\C(=O)OCCCCCCCCC(=O)O)C[C@@H]1OC[C@H](C[C@@H]2O[C@H]2[C@@H](C)[C@H](C)O)[C@@H](O)[C@H]1O [MUPIROCIN] | – | – | Activity [7]: Toxic; Activity [8]: Toxic; Activity [9]: Toxic; Activity [10]: 98.8%
5 | O=C(Nc1nnc(-c2ccc(C(F)(F)F)cc2)o1)c1ccc(S(=O)(=O)N2CCCC2)cc1 | 2 (≈ 4.29 µM) | 2 (≈ 4.29 µM) | –
6 | O=C(Nc1nnc(-c2ccc(C(F)(F)F)cc2)o1)c1ccc(S(=O)(=O)N2CCCCC2)cc1 | 2 (≈ 4.16 µM) | 2 (≈ 4.16 µM) | –
7 | O=C(Nc1nnc(-c2ccc(C(F)(F)F)cc2)o1)c1ccc(S(=O)(=O)N2C[C@@H]3CC[C@H]2C3)cc1 | 2 (≈ 4.06 µM) | 2 (≈ 4.06 µM) | –

Further lines, with some results ahead:

Row | MIC [5] [µg/mL] | MIC [6] [µg/mL] | SMILES | also measured
8 | 2 (≈ 4.04 µM) | 2 (≈ 4.04 µM) | CC1CCCN(S(=O)(=O)c2ccc(C(=O)Nc3nnc(-c4ccc(C(F)(F)F)cc4)o3)cc2)C1 (stereo unspecified) | –
9 | > 64 | > 64 | C[C@@H]1C[C@H](C)CN(S(=O)(=O)c2ccc(C(=O)N(C)c3nnc(-c4ccc(C(F)(F)F)cc4)o3)cc2)C1 | –
10 | 2 (≈ 4.04 µM) | 2 (≈ 4.04 µM) | CC1CCCCN1S(=O)(=O)c1ccc(C(=O)Nc2nnc(-c3ccc(C(F)(F)F)cc3)o2)cc1 (stereo unspecified) | –
11 | 4 (≈ 8.84 µM) | 4 (≈ 8.84 µM) | O=C(Nc1nnc(-c2ccc(C(F)(F)F)cc2)o1)c1ccc(S(=O)(=O)NC2CC2)cc1 | –
